KCNK9 inh: human KCNK9 channel inhibition. Q9NPC2. HEK293 KCNK9, FluxOR thallium flux fluorescence; hits give low values. B-score at 10 µM. 1.2% of 310,000 active. AID 488922;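 active = ratio B-score over 3 SD below the library mean, with starting fluorescence within 5 SD of its mean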;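 note: negative B-score means less thallium flux so channel inhibition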
hERG rescue: compounds protecting human hERG from proarrhythmic drug block. Q12809. CHO-hERG, FluxOR thallium flux, dofetilide IC70 present. 0.51% of 310,000 active. activation (rescue from dofetilide block), less the hit threshold, % at 10 µM;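 active = activation above the mean of controls blocked by dofetilide plus 5 SD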;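 note: thallium influx through hERG after potassium depolarization seen as dye fluorescence rise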
KCNQ1 act: human KCNQ1 channel potentiation or activation | B-score at 10 µM | CHO-K1 KCNQ1, thallium flux FluxOR fluorescence; hits give high values | 0.35% of 310,000 active | P51787;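 active = fluorescence ratio B-score, a plate-corrected score, at least three library SD, with initial intensity B-score within 5 SD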
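Assay system: stable KCNQ1 CHO-K1 line; medium: assay buffer, equal DMSO in all wells; timing: 90 min dye loading and 20 min compound exposure, both at room temperature; technique: kinetic FluxOR thallium fluorescence, 10-s 1-Hz baseline, 110-s post-stimulus read; read-out basis: B score of baseline-normalized fluorescence ratio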
KCNK3 block: human KCNK3 channel inhibition, primary screen; CHO-KCNK3 thallium flux, FluxOR fluorescence; hits give low values; B-score at 10 µM; O14649; 0.84% of 340,000 active;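 active = B-score under library mean minus 4 SD, starting fluorescence ratio at most library mean plus 5 SD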;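 note: more negative B-score means stronger inhibition of thallium flux through KCNK3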
Target sequence (O14649 whole entry, looked up): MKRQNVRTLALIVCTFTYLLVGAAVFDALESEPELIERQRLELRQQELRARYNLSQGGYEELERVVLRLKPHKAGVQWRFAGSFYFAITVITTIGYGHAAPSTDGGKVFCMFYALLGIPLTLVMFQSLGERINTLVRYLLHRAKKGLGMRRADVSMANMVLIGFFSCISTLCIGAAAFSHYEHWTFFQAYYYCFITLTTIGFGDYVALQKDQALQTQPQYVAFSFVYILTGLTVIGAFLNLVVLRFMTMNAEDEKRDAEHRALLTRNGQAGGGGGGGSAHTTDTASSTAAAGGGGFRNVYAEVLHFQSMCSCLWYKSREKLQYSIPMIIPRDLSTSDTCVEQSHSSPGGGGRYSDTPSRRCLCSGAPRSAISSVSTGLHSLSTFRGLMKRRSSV
KCNQ1 inh: inhibitors of human KCNQ1 potassium channel | 1.3% of 310,000 active | CHO-K1 KCNQ1, FluxOR thallium flux fluorescence; hits give high values | B-score at 10 µM | P51787;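 active = compounds whose thallium flux B-score, printed positive for inhibition, exceeds three library SD while starting fluorescence stays within three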;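 note: channel opened by potassium depolarization with thallium stimulus after 20 min compound exposure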
* marks the source's active call; other numbers are inactive results. Compounds with a hit are over-represented: about 3.1% of the library has one in this group of screens.

`Cc1ccc(S(=O)(=O)N2CCC(=O)N(C(COC(=O)Nc3ccccc3)Cc3ccccc3)CC2)cc1` (stereo unspecified) gave KCNK9 inh -6.67*, hERG rescue -16.4, KCNQ1 act inactive, KCNK3 block inactive and KCNQ1 inh inactive.
Screening CCCCn1c(N)c(N(CCOC)C(=O)c2ccc(S(=O)(=O)N(CC)c3ccccc3)cc2)c(=O)[nH]c1=O returned KCNK9 inh inactive, hERG rescue -6.1, KCNQ1 act inactive, KCNK3 block inactive and KCNQ1 inh inactive.
Screening CSc1nc(Cl)c(Cc2ccc(OC(C)C)cc2)c(N2CCOCC2)n1 returned KCNK9 inh -7.46*, hERG rescue -2.6, KCNQ1 act inactive, KCNK3 block inactive and KCNQ1 inh 7*.
Cc1ccc(NC(=S)Nc2ccc(S(=O)(=O)N3CCOCC3)cc2)cc1S(=O)(=O)N1CCOCC1 was read as KCNK9 inh inactive, hERG rescue -12.6, KCNQ1 act inactive, KCNK3 block inactive and KCNQ1 inh 7*.
For O=C(Nc1cccc(C(F)(F)F)c1)Nc1ccc2[nH]c(=O)[nH]c2c1 the results were KCNK9 inh inactive, hERG rescue -11.7, KCNQ1 act inactive, KCNK3 block inactive and KCNQ1 inh inactive.
CCOc1cccc2sc(N(CCN(C)C)C(=O)c3cc4ccccc4cc3OC)nc12 was read as KCNK9 inh inactive, hERG rescue -10.9, KCNQ1 act inactive, KCNK3 block inactive and KCNQ1 inh 9*.
Screening CN1CCS/C1=C/C=C1\SC(=S)N(CC(=O)O)C1=O returned KCNK9 inh inactive, hERG rescue -32.0, KCNQ1 act inactive, KCNK3 block inactive and KCNQ1 inh 14*.
Screening Cc1occc1C(=O)N1CCCC(Nc2ccc(F)c(F)c2)C1 (stereo unspecified) returned KCNK9 inh inactive, hERG rescue -10.4, KCNQ1 act inactive, KCNK3 block inactive and KCNQ1 inh inactive.
Screening COc1ccccc1N1C(=O)C2CCC(c3ccccc3)CC2C1=O (stereo unspecified) returned KCNK9 inh inactive, hERG rescue -12.2, KCNQ1 act inactive, KCNK3 block inactive and KCNQ1 inh inactive.
For CCN(CC)S(=O)(=O)c1ccc(Cl)c(C(=O)Nc2ccc(Cl)cc2[N+](=O)[O-])c1 the results were KCNK9 inh -6.62*, hERG rescue -15.7, KCNQ1 act inactive, KCNK3 block inactive and KCNQ1 inh inactive.
Screening CCOc1ccc(C(=O)NNC(=O)CN2C(=O)C3CC=CCC3C2=O)cc1OC (stereo unspecified) returned KCNK3 block inactive.
Screening COc1cc2c(cc1OC)CN(C(=O)c1cc(C3CC3)nn1-c1ccccc1)CC2 returned KCNK3 block inactive.
`CN(C)CCCNC(=O)C(=O)NCC1OCCN1S(=O)(=O)c1cc(F)ccc1F` (stereo unspecified) gave KCNK9 inh inactive, hERG rescue -8.2, KCNQ1 act inactive, KCNK3 block inactive and KCNQ1 inh inactive.
Screening O=C(O)CCCCCn1c(SCC(=O)c2ccc(O)c(O)c2)nc2ccsc2c1=O returned KCNK9 inh inactive, hERG rescue -11.8, KCNQ1 act inactive, KCNK3 block inactive and KCNQ1 inh inactive.
`CNC(=S)Nc1cccc([N+](=O)[O-])c1` gave KCNK9 inh inactive, hERG rescue -6.4, KCNQ1 act inactive, KCNK3 block inactive and KCNQ1 inh inactive.
Cc1cccc(N/C=C/C(=O)c2ccc(Cl)cc2)c1 was read as KCNK9 inh inactive, hERG rescue -0.4, KCNQ1 act inactive, KCNK3 block inactive and KCNQ1 inh inactive.
`O=C(OCC(=O)N1CCOCC1)c1ccc(Cl)c(S(=O)(=O)N2CCc3ccccc32)c1` gave KCNK3 block inactive.
`COc1ccc(NC(=O)CCS(=O)(=O)c2ccccc2Cl)cc1S(=O)(=O)Nc1ccc(Cl)cc1` gave KCNK9 inh inactive, hERG rescue -7.5, KCNQ1 act inactive, KCNK3 block inactive and KCNQ1 inh inactive.
`O=C(N=Nc1c(O)[nH]c2ccc([N+](=O)[O-])cc12)c1cc(-c2ccccc2Cl)nc2ccccc12` gave KCNK9 inh inactive, hERG rescue 15.3*, KCNQ1 act inactive, KCNK3 block inactive and KCNQ1 inh inactive.
Screening CCOc1ccc(S(=O)(=O)N2CCCCC2)cc1NC(=O)c1ccccc1 returned KCNK3 block inactive.
`CCOC(=O)C1=NN(c2ccc(F)cc2)C2=NC(C)=C(C(=O)OC)C(c3cccs3)N12` (stereo unspecified) gave KCNK9 inh -6.92*, hERG rescue -19.4, KCNQ1 act inactive, KCNK3 block inactive and KCNQ1 inh inactive.

Source: PubChem BioAssay (Johns Hopkins Ion Channel Center)
